In ChEMBL document CHEMBL1833913, “Structure-activity relationship study of pyridazine derivatives as glutamate transporter EAAT2 activators” (Bioorg Med Chem Lett, 2011):
Active and inactive are the calls of the source. No cut-off for these calls is given here.

Tests used:
Astrocyte [1] = assay: Increase of EAAT2 expression in mouse primary astrocytes at 10 uM after 24 hrs by Western blot analysis relative to control; type: functional
How it was run: (§1)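 PA-EAAT2 cells (primary astrocyte line stably expressing EAAT2 mRNA) were incubated with compound at 10 μM for 4 h or 24 h. Cells were then harvested and EAAT2 protein measured by Western blot. Results are given as fold increase over DMSO control.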

Astrocyte [2] = assay: Increase of EAAT2 expression in mouse primary astrocytes at 10 uM after 4 hrs by Western blot analysis relative to control; type: functional; how it was run: as §1
Astrocyte [3] = assay: Increase of EAAT2 expression in mouse primary astrocytes after 24 hrs by Western blot analysis relative to GAPDH protein expression; type: functional, cell-based
How it was run: (§2)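 PA-EAAT2 cells (primary astrocyte line stably expressing EAAT2 mRNA) were exposed for 24 h to a 6-point series (0.1, 0.3, 1.0, 5.0, 10.0, 30.0 μM). EAAT2 protein was measured by Western blot and normalised separately to β-actin or GAPDH. Fold increase and EC50 were derived from the dose-response. Values are means of four separate experiments.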

Astrocyte [4] = assay: Increase of EAAT2 expression in mouse primary astrocytes at 1 uM after 24 hrs by Western blot analysis relative to GAPDH protein expression; type: functional; how it was run: as §2
Astrocyte [5] = assay: Increase of EAAT2 expression in mouse primary astrocytes at 10 uM after 24 hrs by Western blot analysis relative to beta-actin protein expression; type: functional; how it was run: as §2
Astrocyte [6] = assay: Increase of EAAT2 expression in mouse primary astrocytes after 24 hrs by Western blot analysis relative to beta-actin protein expression; type: functional, cell-based; how it was run: as §2
Astrocyte [7] = assay: Increase of EAAT2 expression in mouse primary astrocytes at 1 uM after 24 hrs by Western blot analysis relative to beta-actin protein expression; type: functional; how it was run: as §2
Astrocyte [8] = assay: Increase of EAAT2 expression in mouse primary astrocytes at 10 uM after 24 hrs by Western blot analysis relative to GAPDH protein expression; type: functional; how it was run: as §2

| EC50 (Astrocyte [3]) | EC50 (Astrocyte [6]) | SMILES | fold change (FC) (Astrocyte [1]) | fold change (FC) (Astrocyte [2]) | fold change (FC) (Astrocyte [4]) | fold change (FC) (Astrocyte [5]) | fold change (FC) (Astrocyte [7]) | fold change (FC) (Astrocyte [8]) |
| --- | --- | --- | --- | --- | --- | --- | --- | --- |
| – | – | Cc1ccccc1CS(=O)(=O)c1ccc(-c2ccccn2)nn1 | 1.1 | 2.3 | – | – | – | – |
| – | – | Oc1ccc(-c2ccccn2)nn1 | 1.6 | 1.5 | – | – | – | – |
| – | – | Fc1ccc(CSc2ccc(-c3ccccn3)nn2)cc1 | 2.6 | 2.5 | – | – | – | – |
| – | – | Cc1ccccc1CNc1ccc(-c2ccccn2)nn1 | 2.6 | 1.7 | – | – | – | – |
| – | – | Fc1ccc(COc2ccc(-c3ccccn3)nn2)c(F)c1 | 2.3 | inactive | – | – | – | – |
| – | – | Fc1ccccc1CSc1ccc(-c2ccccn2)nn1 | 3.1 | 2.2 | – | – | – | – |
| – | – | Cc1ccccc1CSc1ccc(-c2ccccc2)nn1 | 2 | 1.1 | – | – | – | – |
| – | – | Cc1ccc(Sc2ccc(-c3ccccn3)nn2)c(C)c1 | 2.2 | 1.2 | – | – | – | – |
| – | – | Sc1ccc(-c2ccccn2)nn1 | 2 | inactive | – | – | – | – |
| – | – | CCSc1ccc(-c2ccccn2)nn1 | 1.9 | 1.6 | – | – | – | – |
| – | – | CCCNC(=O)c1ccc(-c2ccccn2)nn1 | 1.2 | inactive | – | – | – | – |
| 1.8 µM | 2.6 µM | Cc1ccccc1CSc1ccc(-c2ccccn2)nn1 | 3.5 | 1.7 | 1 | 3.5 | 1 | 3.1 |
| – | – | O=S(=O)(Cc1ccccc1Cl)c1ccc(-c2ccccn2)nn1 | inactive | 1.6 | – | – | – | – |
| – | – | Cc1ccccc1COc1ccc(-c2ccccn2)nn1 | 2.5 | 2 | – | – | – | – |
| – | – | Fc1ccc(CSc2ccc(-c3ccccn3)nn2)c(Cl)c1 | 1.7 | 1.6 | – | – | – | – |
| 2.1 µM | 2.4 µM | Cc1cc(C)c(CSc2ccc(-c3ccccn3)nn2)c(C)c1 | 4.7 | 1.7 | 1.6 | 4.7 | 1.5 | 4.8 |
| 5.1 µM | 4.7 µM | Clc1ccccc1CCSc1ccc(-c2ccccn2)nn1 | 4.8 | 1.7 | 1 | 4.8 | 1 | 4.5 |
| – | – | Cc1ccccc1COc1ccc(-c2ccccn2)nc1 | inactive | 1.5 | – | – | – | – |
| – | – | Cc1ccccc1CSc1ccc(-c2ccccn2)cn1 | inactive | 1.3 | – | – | – | – |
| 2.4 µM | 3.9 µM | CC(Sc1ccc(-c2ccccn2)nn1)c1c(F)cccc1Cl (centres undefined) | 5.5 | 1.7 | 1.8 | 5.5 | 1.5 | 5.2 |
| – | – | c1ccc(CSc2ccc(-c3ccccn3)cc2)cc1 | 1.1 | 1.2 | – | – | – | – |
| – | – | Fc1cc(F)c(CSc2ccc(-c3ccccn3)nn2)c(F)c1 | 2.4 | 1.6 | – | – | – | – |
| – | – | Cc1cccc(CSc2ccc(-c3ccccn3)nn2)c1 | 2.8 | 2 | – | – | – | – |
| – | – | Cc1ccc(CSc2ccc(-c3ccccn3)nn2)cc1 | 2.6 | 2.1 | – | – | – | – |
| – | – | Fc1ccc(Sc2ccc(-c3ccccn3)nn2)c(Cl)c1 | 2.5 | 1.3 | – | – | – | – |
| – | – | c1ccc(CSc2ccc(-c3ccccn3)nn2)cc1 | 3 | 1.3 | – | – | – | – |
| 1.7 µM | 1.9 µM | c1ccc(-c2ccc(SC3CCCc4ccccc43)nn2)nc1 (centres undefined) | 5.3 | inactive | 2.8 | 5.3 | 2.4 | 4.5 |
